Assay results published in ChEMBL document CHEMBL1127554, “Design, synthesis, and study of 9-substituted ellipticine and 2-methylellipticinium analogues as potential CNS-selective antitumor agents” (1994).

Experiments:
[1] = tested on: Tumor Cell line; experiment: GI50 was given In vitro as +50% percent growth (PG), measured as concentration of compound required to inhibit disease oriented human tumor cell line panels; Value ranges from 0.23-29.5; assay type: functional
Method in brief: (§1)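 Human tumour cell line panel; percent growth plotted against log drug concentration to give dose-response curves. GI50 is the concentration giving PG +50%, and TGI the concentration giving PG 0%. Values are mean inhibitory concentrations over the entire panel. PG values at either limit (> or <) are included in the mean.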

[2] = tested on: Tumor Cell line; experiment: LC50 was given In vitro as -50% percent growth (PG), measured as concentration of compound required to inhibit disease oriented human tumor cell line panels; Value ranges from 67.61->100; assay type: functional; details: read-out: LC50 (the source's name)
Method in brief: (§2)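 Human tumor cell line panel tested in vitro. Percent growth (PG) plotted against log drug concentration to give dose-response curves. LC50 is the concentration where PG equals -50%; GI50 and TGI are taken at +50% and 0%. Values are means across the full panel, with values beyond the tested limits (> or <) included in the mean.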

[3] = tested on: Tumor Cell line; experiment: GI50 was measured In vitro as the ratio of the mean activity for all non-CNS tumor cell lines over the mean activity of the CNS tumor subpanel (eight cell lines); assay type: functional, Homo sapiens
Method in brief: (§3)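 Ratio of the mean activity (μM) over all non-CNS tumour cell lines (ca. 40-50 lines) to the mean activity (μM) of the CNS subpanel (eight lines). Activity was taken from PG vs log concentration curves: GI50 at PG +50%, TGI at PG 0%.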

[4] = tested on: Tumor Cell line; experiment: TGI was measured In vitro as the ratio of the mean activity for all non-CNS tumor cell lines over the mean activity of the CNS tumor subpanel (eight cell lines); assay type: functional, Homo sapiens; method in brief: as §3
[5] = tested on: Tumor Cell line; experiment: LC50 was given in vitro as -50% percent growth (PG), measured as concentration of compound required to inhibit disease oriented human tumor cell line panels; Value ranges from 5.50->100; assay type: functional; details: read-out: LC50 (the source's name); method in brief: as §2
[6] = TGI was measured in vitro as the ratio of the mean activity for all non-CNS tumor cell lines over the mean activity of the CNS tumor subpanel (eight cell lines); assay type: functional; method in brief: as §3
[7] = GI50 was measured in vitro as the ratio of the mean activity for all non-CNS tumor cell lines over the mean activity of the CNS tumor subpanel (eight cell lines); assay type: functional; method in brief: as §3
[8] = tested on: Tumor Cell line; experiment: GI50 was given in vitro as +50% percent growth (PG), measured as concentration of compound required to inhibit disease oriented human tumor cell line panels; Value ranges from 1.58-11.22; assay type: functional; method in brief: as §1
[9] = LC50 was measured in vitro as the ratio of the mean activity for all non-CNS tumor cell lines over the mean activity of the CNS tumor subpanel (eight cell lines); assay type: functional
Method in brief: (§4)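 Same PG dose-response panel. LC50 (μM) is averaged separately over the non-CNS lines (ca. 40-50 lines) and the CNS subpanel (eight lines). The ratio is the non-CNS mean divided by the CNS mean.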

[10] = tested on: Tumor Cell line; experiment: TGI was given in vitro as 0% percent growth (PG), measured as concentration of compound required to inhibit disease oriented human tumor cell line panels; Value ranges from 2.95-54.95; assay type: functional; method in brief: as §1
[11] = tested on: Tumor Cell line; experiment: LC50 was given In vitro as -50% percent growth (PG), measured as concentration of compound required to inhibit disease oriented human tumor cell line panels; Value ranges from 4.09->100; assay type: functional; details: read-out: LC50 (the source's name); method in brief: as §2
[12] = tested on: Tumor Cell line; experiment: TGI was given In vitro as 0% percent growth (PG), measured as concentration of compound required to inhibit disease oriented human tumor cell line panels; Value ranges from 2-5.50; assay type: functional; method in brief: as §1
[13] = tested on: Tumor Cell line; experiment: GI50 was given In vitro as +50% percent growth (PG), measured as concentration of compound required to inhibit disease oriented human tumor cell line panels; Value ranges from 0.62-2.95; assay type: functional; method in brief: as §1
[14] = tested on: Tumor Cell line; experiment: LC50 was measured In vitro as the ratio of the mean activity for all non-CNS tumor cell lines over the mean activity of the CNS tumor subpanel (eight cell lines); assay type: functional, Homo sapiens; method in brief: as §4
[15] = tested on: Tumor Cell line; experiment: GI50 was given in vitro as +50% percent growth (PG), measured as concentration of compound required to inhibit disease oriented human tumor cell line panels; Value ranges from 1.55-16.6; assay type: functional; method in brief: as §1
[16] = tested on: Tumor Cell line; experiment: TGI was given in vitro as 0% percent growth (PG), measured as concentration of compound required to inhibit disease oriented human tumor cell line panels; Value ranges from 2.75-41.69; assay type: functional; method in brief: as §1
[17] = tested on: Tumor Cell line; experiment: LC50 was given in vitro as -50% percent growth (PG), measured as concentration of compound required to inhibit disease oriented human tumor cell line panels; Value ranges from 5.75->100; assay type: functional; details: read-out: LC50 (the source's name); method in brief: as §2
[18] = tested on: Tumor Cell line; experiment: LC50 was given In vitro as -50% percent growth (PG), measured as concentration of compound required to inhibit disease oriented human tumor cell line panels; assay type: functional; details: read-out: LC50 (the source's name); method in brief: as §2
[19] = tested on: Tumor Cell line; experiment: GI50 was given In vitro as +50% percent growth (PG), measured as concentration of compound required to inhibit disease oriented human tumor cell line panels; Value ranges from 0.32-2; assay type: functional; method in brief: as §1
[20] = tested on: Tumor Cell line; experiment: LC50 was given In vitro as -50% percent growth (PG), measured as concentration of compound required to inhibit disease oriented human tumor cell line panels; Value ranges from 5.25->100; assay type: functional; details: read-out: LC50 (the source's name); method in brief: as §2
[21] = tested on: Tumor Cell line; experiment: LC50 was given In vitro as -50% percent growth (PG), measured as concentration of compound required to inhibit disease oriented human tumor cell line panels; Value ranges from 12.30->100; assay type: functional; details: read-out: LC50 (the source's name); method in brief: as §2
[22] = tested on: Tumor Cell line; experiment: TGI was given In vitro as 0% percent growth (PG), measured as concentration of compound required to inhibit disease oriented human tumor cell line panels; assay type: functional; method in brief: as §1
[23] = tested on: Tumor Cell line; experiment: GI50 was given In vitro as +50% percent growth (PG), measured as concentration of compound required to inhibit disease oriented human tumor cell line panels; assay type: functional; method in brief: as §1
[24] = tested on: Tumor Cell line; experiment: LC50 was given In vitro as -50% percent growth (PG), measured as concentration of compound required to inhibit disease oriented human tumor cell line panels; Value ranges from 22.91->55; assay type: functional; details: read-out: LC50 (the source's name); method in brief: as §2
[25] = tested on: Tumor Cell line; experiment: GI50 was given In vitro as +50% percent growth (PG), measured as concentration of compound required to inhibit disease oriented human tumor cell line panels; Value ranges from 0.51-12.88; assay type: functional; method in brief: as §1

## CC(=O)[O-].Cc1c2cc[n+](C)cc2c(C)c2c1[nH]c1ccc(Oc3ccccc3)cc12
[1]
  GI50: 1.82 µM
[2]
  CC50: > 97.7 µM
[3]
  GI50 ratio: 3.48
[4]
  TGI ratio: 3.06

## Cc1c2ccncc2c(C)c2c1[nH]c1ccc(OC(C)(C)C)cc12
[5]
  CC50: > 32.4 µM
[6]
  TGI ratio: 1.17
[7]
  GI50 ratio: 1.1
[8]
  GI50: 2.57 µM
[9]
  LC50 ratio: 0.98 µM
[10]
  TGI: 7.24 µM

## Cc1c2ccncc2c(C)c2c1[nH]c1ccc(OCC(F)(F)F)cc12
[11]
  CC50: > 8.13 µM
[12]
  TGI: 3.24 µM
[13]
  GI50: 1.58 µM
[14]
  LC50 ratio: 0.74
[3]
  GI50 ratio: 0.63
[4]
  TGI ratio: 0.73

## Cc1c2ccncc2c(C)c2c1[nH]c1ccc(Oc3ccccc3)cc12
[15]
  GI50: 2.63 µM
[6]
  TGI ratio: 0.81
[16]
  TGI: 6.03 µM
[7]
  GI50 ratio: 0.82
[9]
  LC50 ratio: 0.88 µM
[17]
  CC50: > 19.5 µM

## CC(=O)[O-].Cc1c2cc[n+](C)cc2c(C)c2c1[nH]c1ccc(O)cc12 [ELLIPTINIUM ACETATE]
[3]
  GI50 ratio: 6.28
[4]
  TGI ratio: 9.34
[18]
  CC50: > 100 µM

## Cc1c2ccncc2c(C)c2c1[nH]c1ccc(OC(C)C)cc12
[19]
  GI50: 1.32 µM
[20]
  CC50: > 6.61 µM
[3]
  GI50 ratio: 0.78
[4]
  TGI ratio: 0.9

## Cc1c2cc[n+](C)cc2c(C)c2c1[nH]c1ccc(OCC(F)(F)F)cc12.[I-]
[21]
  CC50: > 79.4 µM
[13]
  GI50: 1.58 µM
[3]
  GI50 ratio: 6.26
[4]
  TGI ratio: 9.11

## CC(=O)[O-].Cc1c2cc[n+](C)cc2c(C)c2c1[nH]c1ccc(OC(C)(C)C)cc12
[22]
  TGI: > 100 µM
[23]
  GI50: > 100 µM
[3]
  GI50 ratio: 1
[4]
  TGI ratio: 1
[18]
  CC50: > 100 µM

## Cc1c2cc[n+](C)cc2c(C)c2c1[nH]c1ccc(O)c(OCC(F)(F)F)c12.[I-]
[14]
  LC50 ratio: 1.35
[24]
  CC50: > 50.1 µM
[3]
  GI50 ratio: 5.65
[4]
  TGI ratio: 3.89
[25]
  GI50: 2.24 µM
